In the library only some 1.5% were active in any assay of this set; here they are far more common.
PKA-R1A act: activates the PKA-R1A holoenzyme complex; PKA-R1A dissociation, Cy5-IP20 fluorescence polarization; scaled: DMSO 0%, 113 µM cGMP 100%; activation, % at 11.4 µM; 340,000 tested, 0.083% active; AID 504707;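 active means percent activation above the mean of all tested compounds plus 3 SD, cut at about 19% in these data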;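 further: higher means more PKAc released from R1A so a rise in polarization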
PKA-R2B act: PKA-R2B complex activation; PKA-R2B holoenzyme dissociation, Cy5-IP20 fluorescence polarization; R2B truncated from residue 108, S112A mutant; 0% DMSO only, 100% 113 µM cGMP; activation, % at 11.4 µM; 340,000 tested, 0.079% active;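 active means activation above a cutoff set at the mean over all compounds plus 3 SD, cut at about 18% in these data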;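 further: higher means more holoenzyme dissociation and a rise in polarization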
Target sequence (P31323 whole entry, looked up, other chains not shown, the tested form may be a part): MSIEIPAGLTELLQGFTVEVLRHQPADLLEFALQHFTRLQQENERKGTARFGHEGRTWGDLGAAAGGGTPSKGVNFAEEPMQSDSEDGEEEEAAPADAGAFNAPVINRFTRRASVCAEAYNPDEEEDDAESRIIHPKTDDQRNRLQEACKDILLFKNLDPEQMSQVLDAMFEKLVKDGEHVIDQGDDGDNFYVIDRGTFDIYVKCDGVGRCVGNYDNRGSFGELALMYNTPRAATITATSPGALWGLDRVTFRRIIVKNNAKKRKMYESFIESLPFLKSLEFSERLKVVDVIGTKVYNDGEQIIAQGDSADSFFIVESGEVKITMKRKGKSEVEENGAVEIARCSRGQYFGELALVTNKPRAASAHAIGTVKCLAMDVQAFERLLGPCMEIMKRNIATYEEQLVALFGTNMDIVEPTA
Tb MetRS inh: Trypanosoma brucei MetRS inhibition | purified T. brucei MetRS, ATP depletion, Kinase-Glo luminescence | inhibition, % at 11.9 µM | 360,000 tested, 0.4% active | AID 624268;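 active means inhibition above a per-plate cutoff of the control wells' mean inhibition plus 3 SD, cut at about 5.5% in these data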;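 further: 0% = DMSO wells median and 100% = median of wells with control inhibitor compound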
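Dosing: 11.9 µM compound single dose, 0.9% DMSO; Assay system: purified T. brucei MetRS enzyme; Measured by: Kinase-Glo luciferase luminescence reporting remaining unconsumed ATP; Schedule: 15 min plus 2 h at 25 °C.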
H9c2 protect: protects H9c2 cardiomyocytes from peroxide injury | H2O2 injury protection, ATPLite, 2 h | protection from H2O2 cell death, % at 20 µM | 360,000 tested, 0.63% active | AID 588492;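 active means compounds giving at least 50% protection of heart cells from peroxide-induced death in the single-dose screen, raw or plate-pattern-corrected value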;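 further: 0% = DMSO wells with peroxide and 100% = DMSO wells without peroxide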
Rin1 Abl inh: blocks binding of human Rin1 to Abl; P00519+Q13671; 360,000 tested, 0.4% active; inhibition, % at 7.35 µM; TR-FRET Rin1/Abl binding, biochemical; in the data active means inhibition above about 5%, passing the limit was not always enough
Tb MetRS conf: confirmation of Trypanosoma brucei MetRS inhibitors; shares compounds with Tb MetRS inh; T. brucei MetRS enzyme, luminescence (ATP depletion); inhibition, % at 11.9 µM; 1,400 tested, 93% active; AID 624412; in the data active means inhibition above about 7%
Jurkat cytotox: Jurkat T cell cytotoxicity for MetRS hits | Jurkat cells viability, ATP luminescence | inhibition, % at 8.3 µM | shares compounds with Tb MetRS inh | 1,400 tested, 12% active; in the data active means inhibition above about 15%;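 further: 0% = vehicle and 100% = reference inhibitor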
Tb MetRS inh FP: T. brucei MetRS inhibition, orthogonal assay; shares compounds with Tb MetRS inh; purified T. brucei MetRS, fluorescence polarization; inhibition, % at 11.9 µM; 1,400 tested, 44% active; AID 651607; in the data active means inhibition above about 17%;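 further: 0% = vehicle wells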
* hit, by the source's call; · = no result given.

SMILES | PKA-R1A act | PKA-R2B act | Tb MetRS inh | H9c2 protect | Rin1 Abl inh | Tb MetRS conf | Jurkat cytotox | Tb MetRS inh FP
CC(C)c1ccc(CN2C(=O)NC3(CCCCCC3)C2=O)cc1 | -3 | -19 | 0 | 5 | -1 | · | · | ·
CNc1nc(NC#N)nc(SC)n1 | -5 | -4 | 0 | -1 | -1 | · | · | ·
O=C(CSc1nc2ccc(Cl)cc2[nH]1)NCc1ccco1 | 1 | -2 | 8.3* | -1 | -2 | 13* | 8 | 2
CCOc1ccc(S(=O)(=O)N2CCCC(C(=O)NCc3cccnc3)C2)cc1 (stereo unspecified) | 4 | -3 | 0 | -13 | 5 | · | · | ·
O=C(NC(=S)NNC(=O)c1cnccn1)c1ccc(Cl)cc1 | -10 | -5 | 5.9* | 36 | -2 | 2 | 6 | -5
COc1ccc(OCC(=O)Nc2ccc(S(=O)(=O)N3CCOCC3)cc2)cc1 | -4 | -7 | 0 | 0 | 0 | · | · | ·
C[C@H]1c2cccc(O)c2C(O)=C2C(=O)[C@]3(O)C(O)=C(C(N)=O)C(=O)[C@@H](N(C)C)C3[C@@H](O)C21 (stereo partly specified) | -5 | -2 | -1 | -4 | 5 | · | · | ·
O=C(NCCc1ccncc1)Nc1ccc(Cl)cc1 | -7 | -4 | 6.2* | 2 | -2 | 14* | -1 | 0
O=C(/C=C\c1ccc2c(c1)OCO2)Nc1c2c(nn1-c1ccc(Cl)cc1)CSC2 | -9 | -9 | 5 | -3 | -1 | · | · | ·
CCCCc1nnc(NC(=O)c2ccc3[nH]c(=O)c(=O)[nH]c3c2)s1 | 3 | -4 | -1 | -2 | 4 | · | · | ·
O=C(Cn1cnnn1)NCCc1ccc(Cl)cc1Cl | -3 | 5 | 9.4* | 1 | 1 | 18* | 3 | 13
O=C(COC(=O)c1ccc(-n2cnnn2)cc1)c1ccc(Br)cc1 | 1 | -3 | 0 | 1 | 1 | · | · | ·
c1ccc2c(CCNc3ncnc4nc[nH]c34)cccc2c1 | -3 | -9 | 43* | 6 | -1 | 58* | 10 | 35*
Cc1ccc(/C=C2\SC(=S)N(CCC(=O)NNC(=O)c3ccccc3O)C2=O)cc1 | 7 | 6 | 0 | 7 | -2 | · | · | ·
COCCn1c(SCc2cccc(F)c2)nc2cc(C(=O)OC)ccc2c1=O | 9 | 4 | 0 | -8 | 2 | · | · | ·
O=C(Nc1ccc(S(=O)(=O)Nc2cnc3ccccc3n2)cc1)c1ccc(Cl)c([N+](=O)[O-])c1 | -13 | -16 | 12* | -5 | -3 | 24* | -1 | 7
Cc1ccc(SCCC(=O)N/N=C/c2cccnc2)cc1 | 3 | -1 | 11* | 3 | 3 | 32* | 11 | 21*
Cc1ccc(Cn2nnnc2CN2CCC(c3nc4ccc(Cl)cc4[nH]3)CC2)cc1 | -8 | -11 | 21* | 4 | -4 | 36* | 43* | 12
COCCN=c1scc(-c2ccccc2)n1/N=C/c1c[nH]c2ccccc12 | -3 | -9 | -1 | -11 | 3 | · | · | ·
O=C(CSc1nc2ccc(Cl)cc2[nH]1)NCCc1ccccc1 | -7 | 2 | 42* | -5 | 2 | 58* | -3 | 33*
Cc1c(C(=O)N2CCCCC2)oc2ccccc12 | -1 | 1 | 0 | 3 | 3 | · | · | ·
Cc1cc(NC(=O)CN2C(=O)c3ccccc3C2=O)no1 | -6 | 9 | 0 | 3 | -1 | · | · | ·
CCOc1cc(N2CCOCC2)c(OCC)cc1NC(=O)COC(=O)COc1ccc(C#N)cc1 | 7 | 5 | 0 | 0 | -1 | · | · | ·
COc1ccc(CNC(=O)CSc2nnc3c(n2)[nH]c2ccc(F)cc23)cc1 | 2 | 4 | 33* | 1 | 7 | 92* | -4 | 66*
Fc1cccc(F)c1-n1c(CN2CCCC2)csc1=S | 3 | 2 | 0 | -9 | 7 | · | · | ·
SMILES | PKA-R1A act | PKA-R2B act | Tb MetRS inh | H9c2 protect | Rin1 Abl inh | Tb MetRS conf | Jurkat cytotox | Tb MetRS inh FP
Cc1cc(=O)n2c(n1)NC(=NCc1ccccc1)NC2c1ccccc1 (stereo unspecified) | · | · | 8.5* | 4 | 5 | 18* | 1 | 11
C[C@H](O)[C@@H]1C(=O)N2CCc3c([nH]c4ccccc34)[C@@H]2C[C@@H]1N(C)S(=O)(=O)c1ccccc1 | 5 | 0 | 27* | 7 | -7 | 23* | 5 | 8
OC(c1cc(F)cc(Cl)c1)c1ncc(-c2ccccc2C(F)(F)F)[nH]1 (stereo unspecified) | · | · | 26* | -4 | -1 | 48* | 81* | 23*
Cc1cccc(C)c1NC(=O)C(c1ccc(-c2ccccc2)cc1)n1c(=O)c(-c2cc3ccccc3[nH]2)nc2ccccc21 (stereo unspecified) | · | · | -1 | · | · | · | · | ·
NC(Cc1ccc(C(F)(F)F)cc1)c1csc(NC(=O)Nc2ccccc2)n1 (stereo unspecified) | · | · | 77* | -21 | -3 | 96* | 6 | 90*
COc1cc(NC(C)=O)c2ncccc2c1NC(C)=O | 15 | 3 | -1 | -4 | 1 | · | · | ·
Cc1ccccc1-c1cnc(C(O)c2cc(Cl)cc(Cl)c2)[nH]1 (stereo unspecified) | · | · | 53* | -9 | -1 | 81* | 6 | 57*
C[C@H]1CN([C@@H](C)CO)C(=O)CCCn2cc(nn2)CO[C@@H]1CN(C)C(=O)Nc1ccccc1C(F)(F)F | 5 | -1 | -1 | 20 | -3 | · | · | ·
COc1ccc(NC(=O)CN(C)C(=O)c2ccc3c(c2)NC(=O)CS3)cc1 | -7 | 1 | 7.9* | 4 | 4 | 33* | -8 | 6
O=C(c1ccccc1)c1ccc(-n2cnnc2)c([N+](=O)[O-])c1 | 7 | 0 | 24* | -3 | 4 | 44* | 1 | 26*
COc1ccc(-c2coc3c(C(=O)Nc4cccc(C(C)=O)c4)cccc23)c(C)c1 | · | · | 7.6* | -3 | 2 | 1 | 8 | 21*
COc1ccc(NC(=O)Nc2ccccc2)cc1S(=O)(=O)N1CCCCC1 | 0 | -1 | 11* | -12 | 1 | 27* | 7 | 15
O=C(Nc1ccc(F)c(Cl)c1)C1CC(=O)n2c(nc3ccccc32)N1 (stereo unspecified) | -6 | 1 | 74* | -8 | 0 | 90* | 7 | 76*
CCNC(=O)CCCOc1ccc(Cl)cc1Cl | -17 | -3 | 6.3* | -2 | -3 | 14* | 3 | 8
O=C(O)CCCn1c(O)c(C=C2N=c3ccccc3=N2)sc1=S | 6 | 1 | 29* | -4 | -3 | 44* | 9 | 20*
NS(=O)(=O)c1cccc(NC(=O)Cc2ccc(Cl)c(Cl)c2)c1 | 9 | -2 | 12* | -5 | -2 | 19* | 6 | 12
COc1ccc(C(=O)C(=O)N2CCN(c3ccccc3F)CC2)cc1 | · | · | 0 | · | · | · | · | ·
O=C1COc2ccc(C(=O)COC(=O)Cc3ccc(F)cc3)cc2N1 | 10 | 8 | 0 | -4 | 6 | · | · | ·
